{"source": "ChEMBL document CHEMBL1165947", "about": "“Synthesis and antitumor activity of 2,5-bis(3'-indolyl)-furans and 3,5-bis(3'-indolyl)-isoxazoles, nortopsentin analogues” (Bioorg Med Chem, 2010)", "format_in_all_cases": "functional, cell-based", "key": {"[1]": {"assay": "Cytotoxicity against human BXF 1218L cells after 4 days by modified propidium iodide staining-based fluorescence assay", "details": "96 h", "how_it_was_run": "(§1)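 Cells cultured in RPMI 1640 with 10% fetal calf serum and 0.1 mg/mL gentamicin at 37 °C, 5% CO2. Cells from exponential cultures were trypsinized and plated at 4.000-20.000 cells/well by line. After 24 h recovery, compounds were added at five log-spaced concentrations (highest 100 μg/mL) for 4 days. Proliferation was read as DNA content with aqueous propidium iodide (7 μg/ml), fluorescence ex 530/em 620 nm. Points were run in triplicate.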"}, "[2]": {"assay": "Cytotoxicity against human MAXF 401NL cells after 4 days by modified propidium iodide staining-based fluorescence assay", "details": "96 h", "how_it_was_run": "as §1"}, "[3]": {"assay": "Cytotoxicity against human LXFL 1121L cells after 4 days by modified propidium iodide staining-based fluorescence assay", "details": "96 h", "how_it_was_run": "as §1"}, "[4]": {"assay": "Cytotoxicity against human 1752L cells after 4 days by modified propidium iodide staining-based fluorescence assay", "details": "96 h", "how_it_was_run": "as §1"}, "[5]": {"assay": "Cytotoxicity against human MEXF 462NL cells after 4 days by modified propidium iodide staining-based fluorescence assay", "details": "96 h", "how_it_was_run": "as §1"}, "[6]": {"system": "NCI-H460", "assay": "Cytotoxicity against human H460 cells after 4 days by modified propidium iodide staining-based fluorescence assay", "details": "NCI-H460, 96 h", "how_it_was_run": "as §1"}, "[7]": {"assay": "Cytotoxicity against human LXFA 629L cells after 4 days by modified propidium iodide staining-based fluorescence assay", "details": "96 h", "how_it_was_run": "as §1"}, "[8]": {"system": "HT-29", "assay": "Cytotoxicity against human HT-29 cells after 4 days by modified propidium iodide staining-based fluorescence assay", "details": "HT-29, 96 h", "how_it_was_run": "as §1"}, "[9]": {"system": "MCF7", "assay": "Cytotoxicity against human MCF7 cells after 4 days by modified propidium iodide staining-based fluorescence assay", "details": "MCF7, 96 h", "how_it_was_run": "as §1"}, "[10]": {"system": "OVCAR-3", "assay": "Cytotoxicity against human OVCAR-3 cells after 4 days by modified propidium iodide staining-based fluorescence assay", "details": "OVCAR-3, 96 h", "how_it_was_run": "as §1"}, "[11]": {"system": "CWR22R", "assay": "Cytotoxicity against human 22Rv1 cells after 4 days by modified propidium iodide staining-based fluorescence assay", "details": "22Rv1, 96 h", "how_it_was_run": "as §1"}, "[12]": {"assay": "Cytotoxicity against human 1781L cells after 4 days by modified propidium iodide staining-based fluorescence assay", "details": "96 h", "how_it_was_run": "as §1"}, "[13]": {"assay": "Cytotoxicity against human LXFA 526L cells after 4 days by modified propidium iodide staining-based fluorescence assay", "details": "96 h", "how_it_was_run": "as §1"}, "[14]": {"assay": "Cytotoxicity against human MEXF 276L cells after 4 days by modified propidium iodide staining-based fluorescence assay", "details": "MEXF276L, 96 h", "how_it_was_run": "as §1"}, "[15]": {"assay": "Cytotoxicity against human 1657L cells after 4 days by modified propidium iodide staining-based fluorescence assay", "details": "96 h", "how_it_was_run": "as §1"}, "[16]": {"system": "SF-268", "assay": "Cytotoxicity against human SF268 cells after 4 days by modified propidium iodide staining-based fluorescence assay", "details": "SF-268, 96 h", "how_it_was_run": "as §1"}, "[17]": {"assay": "Cytotoxicity against human RXF 486L cells after 4 days by modified propidium iodide staining-based fluorescence assay", "details": "96 h", "how_it_was_run": "as §1"}, "[18]": {"assay": "Cytotoxicity against human GXF251L cells after 4 days by modified propidium iodide staining-based fluorescence assay", "details": "GXF 251L, 96 h", "how_it_was_run": "as §1"}, "[19]": {"system": "LNCaP", "assay": "Cytotoxicity against human LNCAP cells after 4 days by modified propidium iodide staining-based fluorescence assay", "details": "96 h", "how_it_was_run": "as §1"}, "[20]": {"system": "PANC-1", "assay": "Cytotoxicity against human PANC1 cells after 4 days by modified propidium iodide staining-based fluorescence assay", "details": "PANC-1, 96 h", "how_it_was_run": "as §1"}, "[21]": {"assay": "Cytotoxicity against human UXF 1138L cells after 4 days by modified propidium iodide staining-based fluorescence assay", "details": "96 h", "how_it_was_run": "as §1"}, "[22]": {"system": "A549", "assay": "Cytotoxicity against human A549 cells after 4 days by modified propidium iodide staining-based fluorescence assay", "details": "A549, 96 h", "how_it_was_run": "as §1"}, "[23]": {"assay": "Cytotoxicity against human LXFA 289L cells after 4 days by modified propidium iodide staining-based fluorescence assay", "details": "96 h", "how_it_was_run": "as §1"}, "[24]": {"system": "DU-145", "assay": "Cytotoxicity against human DU145 cells after 4 days by modified propidium iodide staining-based fluorescence assay", "details": "DU-145, 96 h", "how_it_was_run": "as §1"}, "[25]": {"assay": "Cytotoxicity against human PC3M cells after 4 days by modified propidium iodide staining-based fluorescence assay", "details": "PC-3M, 96 h", "how_it_was_run": "as §1"}, "[26]": {"system": "HCT-116", "assay": "Cytotoxicity against human HCT116 cells after 4 days by modified propidium iodide staining-based fluorescence assay", "details": "HCT-116, 96 h", "how_it_was_run": "as §1"}, "[27]": {"assay": "Cytotoxicity against human MEXF 520L cells after 4 days by modified propidium iodide staining-based fluorescence assay", "details": "96 h", "how_it_was_run": "as §1"}, "[28]": {"system": "T-24", "assay": "Cytotoxicity against human T24 cells after 4 days by modified propidium iodide staining-based fluorescence assay", "details": "T-24, 96 h", "how_it_was_run": "as §1"}, "[29]": {"assay": "Cytotoxicity against human 899L cells after 4 days by modified propidium iodide staining-based fluorescence assay", "details": "96 h", "how_it_was_run": "as §1"}}, "data": [{"smiles": "Cn1cc(-c2cc(-c3cn(C)c4ccccc34)on2)c2ccccc21", "values": [{"measurement": "IC50", "setting": "[1]", "result": 20, "unit": "µg/mL"}, {"measurement": "IC50", "setting": "[2]", "result": 28.8, "unit": "µg/mL"}, {"measurement": "IC50", "setting": "[3]", "result": 21, "unit": "µg/mL"}, {"measurement": "IC50", "setting": "[4]", "result": 24.2, "unit": "µg/mL"}, {"measurement": "IC50", "setting": "[5]", "result": 37.8, "unit": "µg/mL"}, {"measurement": "IC50", "setting": "[6]", "result": 18.4, "unit": "µg/mL"}, {"measurement": "IC50", "setting": "[7]", "result": 4.2, "unit": "µg/mL"}, {"measurement": "IC50", "setting": "[8]", "result": 32.7, "unit": "µg/mL"}, {"measurement": "IC50", "setting": "[9]", "result": 21.5, "unit": "µg/mL"}, {"measurement": "IC50", "setting": "[10]", "result": 11.1, "unit": "µg/mL"}, {"measurement": "IC50", "setting": "[11]", "result": 14.1, "unit": "µg/mL"}, {"measurement": "IC50", "setting": "[12]", "result": 38.7, "unit": "µg/mL"}, {"measurement": "IC50", "setting": "[13]", "result": 11.5, "unit": "µg/mL"}, {"measurement": "IC50", "setting": "[14]", "result": 13.3, "unit": "µg/mL"}, {"measurement": "IC50", "setting": "[15]", "result": 29.9, "unit": "µg/mL"}, {"measurement": "IC50", "setting": "[16]", "result": 24.6, "unit": "µg/mL"}, {"measurement": "IC50", "setting": "[17]", "result": 29.3, "unit": "µg/mL"}, {"measurement": "IC50", "setting": "[18]", "result": 7.2, "unit": "µg/mL"}, {"measurement": "IC50", "setting": "[19]", "result": 11.5, "unit": "µg/mL"}, {"measurement": "IC50", "setting": "[20]", "result": 8.8, "unit": "µg/mL"}, {"measurement": "IC50", "setting": "[21]", "result": 4.8, "unit": "µg/mL"}, {"measurement": "IC50", "setting": "[22]", "result": 5.1, "unit": "µg/mL"}, {"measurement": "IC50", "setting": "[23]", "result": 18.7, "unit": "µg/mL"}, {"measurement": "IC50", "setting": "[24]", "result": 18.3, "unit": "µg/mL"}, {"measurement": "IC50", "setting": "[25]", "result": 28.1, "unit": "µg/mL"}, {"measurement": "IC50", "setting": "[26]", "result": 29.5, "unit": "µg/mL"}, {"measurement": "IC50", "setting": "[27]", "result": 24.1, "unit": "µg/mL"}, {"measurement": "IC50", "setting": "[28]", "result": 40.6, "unit": "µg/mL"}, {"measurement": "IC50", "setting": "[29]", "result": 14.9, "unit": "µg/mL"}]}]}
